In data set [1] the test system is CCRF-CEM. Put plainly: Cytotoxicity against human CEM cell. The format is functional.
Data set [2] deals with HepG2. As to the kind of experiment: Cytotoxicity against human HepG2 cells. Type of data set: functional.
Data set [3] deals with Hepatitis B virus. Put plainly: Antiviral activity against Hepatitis B virus. Type of data set: functional, organism-based. The essentials:
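Anti-HBV activity measured in HepG2 cells.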

The test system of data set [4] is Vero. Put plainly: (§1) Cytotoxicity against african green monkey Vero cells. The settings on record: chlorocebus sabaeus, vero. The format is cell-based.
Data set [5] concerns PBMC. Put plainly: (§2) Cytotoxicity against human PBMC. The format is cell-based. The settings on record: pbmc.
For data set [6], the system named is Human immunodeficiency virus 1. Put plainly: Antiviral activity against HIV1. Type of data set: functional, organism-based. In outline:
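Antiviral assay run in primary human lymphocytes.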

Data set [7] is described as follows: as §1. The format is cell-based. The settings on record: chlorocebus sabaeus, Vero cells.
Data set [8] can be described thus: as §2. The format is cell-based. The settings on record: PBMC (peripheral blood mononuclear cells).

Broadly, the CC50 is the concentration that lowers cell viability or growth by half. One may read the EC50 as the concentration that produces a half-maximal response. One may read the EC90 as the concentration at which the effect reaches the 90% level.

As for `CCCCCCCCCCCCCC(=O)Nc1nc(N)nc2c1ncn2[C@H]1CO[C@@H](CO)O1`, the CC50 in data set [1] is 4.6 µM; in data set [2], 56 µM; in data set [4], 7.7 µM; in data set [5], more than 100 µM. Also, the figures for the EC50 in data set [3] and in data set [6] were more than 10 µM and 6.5 µM, respectively. Further, the EC90 in data set [3] is more than 10 µM; in data set [6] it was 27 µM.

Consider `CC(=O)Nc1nc(N)nc2c1ncn2[C@H]1CO[C@@H](CO)O1`, for which the CC50 in data set [1], in data set [2], in data set [4] and in data set [5] was more than 100 µM throughout. Further, the values for the EC50 in data set [3] and in data set [6] were more than 10 µM and 0.56 µM, respectively. Further, the results for the EC90 in data set [3] and in data set [6] were more than 10 µM and 12 µM, respectively.

In the case of `CCCC(=O)Nc1nc(N)nc2c1ncn2[C@H]1CO[C@@H](CO)O1`, the CC50 in data set [1], in data set [2], in data set [4] and in data set [5] was more than 100 µM in each case. In addition, the EC50 in data set [3] was more than 10 µM; in data set [6], 9.2 µM. Besides, the EC90 is more than 10 µM in data set [3] and 38 µM in data set [6].

On to `CCCCCC(=O)Nc1nc(N)nc2c1ncn2[C@H]1CO[C@@H](CO)O1`, for which the CC50 in data set [1], in data set [2], in data set [4] and in data set [5] was more than 100 µM throughout. Further, the figures for the EC50 in data set [3] and in data set [6] were more than 10 µM and 34 µM, respectively. The EC90 in data set [3] is more than 10 µM; in data set [6], more than 100 µM.

`CCCCCCCC(=O)Nc1nc(N)nc2c1ncn2[C@H]1CO[C@@H](CO)O1`: the CC50 in data set [1], in data set [2], in data set [4] and in data set [5] was more than 100 µM in each case. In addition, the EC50 in data set [3] was more than 10 µM; in data set [6], 21 µM. The EC90 in data set [3] was more than 10 µM; in data set [6], 56 µM.

Consider `CCCCCCCCCC(=O)Nc1nc(N)nc2c1ncn2[C@H]1CO[C@@H](CO)O1`, for which the CC50 is 65 µM in data set [1], more than 100 µM in data set [2], more than 100 µM in data set [4] and more than 100 µM in data set [5]. Also, the figures for the EC50 in data set [3] and in data set [6] were more than 10 µM and 26 µM, respectively. Moreover, the EC90 is more than 10 µM in data set [3] and 65 µM in data set [6].

Turning to `CCCCCCCCCCCC(=O)Nc1nc(N)nc2c1ncn2[C@H]1CO[C@@H](CO)O1`, the CC50 in data set [1] was 13 µM; in data set [2] it was more than 100 µM; in data set [4], 53 µM; in data set [5], 60 µM. The EC50 in data set [3] is more than 10 µM; in data set [6], 3.6 µM. For the same molecule, the EC90 was more than 10 µM in data set [3] and 18 µM in data set [6].

For `CCCCCCCCCCCCCCCC(=O)Nc1nc(N)nc2c1ncn2[C@H]1CO[C@@H](CO)O1`, the CC50 in data set [1] is more than 100 µM; in data set [2], more than 100 µM; in data set [4], 90 µM; in data set [5], more than 100 µM. Moreover, the EC50 in data set [3] was more than 10 µM; in data set [6], 1.2 µM. The EC90 in data set [3] is more than 10 µM; in data set [6] it was 6 µM.

`CCCCCCCC/C=C\CCCCCCCC(=O)Nc1nc(N)nc2c1ncn2[C@H]1CO[C@@H](CO)O1`: the CC50 stood at 13 µM in data set [1], 11 µM in data set [2], 19 µM in data set [7] and 76 µM in data set [8]. For the same molecule, the EC50 in data set [3] is more than 10 µM; in data set [6], 3.5 µM. Also, the EC90 in data set [3] is more than 10 µM; in data set [6], 13 µM.

As for `Nc1nc(N)c2ncn([C@H]3CO[C@@H](CO)O3)c2n1` [AMDOXOVIR], the CC50 in data set [1], in data set [2], in data set [4] and in data set [5] was more than 100 µM in each case. Besides, the EC50 in data set [3] was found to be 12 µM; in data set [6] it was 0.45 µM. The results for the EC90 in data set [3] and in data set [6] were more than 100 µM and 7.6 µM, respectively.

`Cc1cn([C@H]2C[C@H](N=[N+]=[N-])[C@@H](CO)O2)c(=O)[nH]c1=O` [ZIDOVUDINE]: the CC50 in data set [1] was 14 µM; in data set [2] it was more than 100 µM; in data set [4] it was 56 µM; in data set [8] it was more than 100 µM. Also, the EC50 in data set [3] was more than 10 µM; in data set [6], 0.0037 µM. The EC90 in data set [3] was more than 10 µM; in data set [6] it was 0.047 µM.

Values taken from ChEMBL document CHEMBL3351712, “Synthesis and antiviral evaluation of 2-amino-6-carbamoylpurine dioxolane nucleoside derivatives and their phosphoramidates prodrugs” (Bioorg Med Chem, 2014).
